Experiments:
Mus musculus = assay: Loss of righting reflex following i.v. administration in mice.; type: functional
Method in brief: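 Male MF-1 mice in groups of eight given compound in saline iv via lateral tail vein over 10 s (10 mL/kg). Doses on a umol/kg scale, extra doses added to narrow range. Animals boxed separately; loss of righting reflex lasting ≥30 s scored. HD50 with 95% confidence limits by probit analysis.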

[1] = molecular target: T1, GABA-A receptor; alpha-1/beta-3/gamma-2 (Homo sapiens, UniProt P14867+P18507+P28472); assay: GABA-modulatory action compound was evaluated on Oocytes expressing recombinant human alpha-1-beta-3-gamma-2L GABA A receptor at concentrations of >=100 micro<M; type: protein-complex assay
T1 sequence (P14867 whole entry): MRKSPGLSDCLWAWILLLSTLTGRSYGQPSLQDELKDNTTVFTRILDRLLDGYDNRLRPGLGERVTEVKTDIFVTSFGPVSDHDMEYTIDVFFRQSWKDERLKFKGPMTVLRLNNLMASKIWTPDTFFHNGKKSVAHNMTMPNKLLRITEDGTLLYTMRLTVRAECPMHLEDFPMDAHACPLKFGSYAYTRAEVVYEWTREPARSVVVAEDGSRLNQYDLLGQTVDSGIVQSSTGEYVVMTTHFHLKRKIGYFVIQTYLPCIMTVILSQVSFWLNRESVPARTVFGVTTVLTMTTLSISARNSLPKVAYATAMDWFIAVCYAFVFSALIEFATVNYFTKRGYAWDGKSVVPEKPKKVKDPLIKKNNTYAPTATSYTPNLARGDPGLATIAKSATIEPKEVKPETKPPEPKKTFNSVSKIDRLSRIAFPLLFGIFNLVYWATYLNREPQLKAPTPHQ
T1 sequence (P18507 whole entry): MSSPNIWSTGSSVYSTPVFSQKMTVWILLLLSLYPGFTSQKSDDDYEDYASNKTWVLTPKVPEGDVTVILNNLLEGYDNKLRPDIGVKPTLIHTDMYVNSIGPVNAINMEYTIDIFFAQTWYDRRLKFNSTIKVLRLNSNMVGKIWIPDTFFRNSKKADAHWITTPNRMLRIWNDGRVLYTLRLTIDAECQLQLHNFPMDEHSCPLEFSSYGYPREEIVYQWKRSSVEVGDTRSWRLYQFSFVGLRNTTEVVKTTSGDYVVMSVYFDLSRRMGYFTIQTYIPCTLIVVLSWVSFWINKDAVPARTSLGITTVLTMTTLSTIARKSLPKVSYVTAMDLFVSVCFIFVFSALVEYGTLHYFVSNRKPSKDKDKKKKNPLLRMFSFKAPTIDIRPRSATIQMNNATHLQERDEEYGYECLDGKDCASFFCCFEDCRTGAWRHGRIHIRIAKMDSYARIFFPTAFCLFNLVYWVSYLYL
T1 sequence (P28472 whole entry): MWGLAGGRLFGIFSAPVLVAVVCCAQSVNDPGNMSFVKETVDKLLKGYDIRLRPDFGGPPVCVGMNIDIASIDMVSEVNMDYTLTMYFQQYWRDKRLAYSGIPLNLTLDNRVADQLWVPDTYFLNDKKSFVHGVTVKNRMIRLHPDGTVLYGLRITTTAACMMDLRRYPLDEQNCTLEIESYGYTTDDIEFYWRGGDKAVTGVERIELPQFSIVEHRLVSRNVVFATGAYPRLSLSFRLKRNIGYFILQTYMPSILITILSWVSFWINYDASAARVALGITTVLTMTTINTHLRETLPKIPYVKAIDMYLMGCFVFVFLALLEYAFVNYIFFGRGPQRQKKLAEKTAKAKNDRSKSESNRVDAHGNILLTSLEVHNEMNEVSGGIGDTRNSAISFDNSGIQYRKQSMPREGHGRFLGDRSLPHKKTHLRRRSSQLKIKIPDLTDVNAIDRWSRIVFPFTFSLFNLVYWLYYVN
Method in brief: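 Oocytes expressing human α1β3γ2L receptors, used 2–12 days after cRNA injection, were recorded with two electrodes at 18–22 °C. […] Compound was preapplied 30–60 s, then co-applied with EC10 GABA. Peak current was read manually; EC50 came from the fitted curve; mean ± s.e.mean.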

[2] = molecular target: GABA-A receptor; anion channel (Rattus norvegicus) (UniProt O09028+P15431+P18506+P18508+P19969+P20236+P23574+P23576+P28471+P28473+P30191+P62813+P63079+P63138+Q91ZM7+Q9ES14); assay: Ability to inhibit [35S]t-butyl-bicyclophosphorothionate binding by 50% to rat whole brain membrane; type: tissue-based
Method in brief: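 Male Wistar rat whole-brain membranes, washed with four freeze–thaw cycles. 100 ug membrane protein incubated with [35S]TBPS (2 nM final) in 20 mM KH2PO4/200 mM KCl, pH 7.4, containing GABA 600 nM final. Incubated 150 min at about 22 °C on shaker; vacuum filtration through GF/B filters; scintillation counting. Nonspecific binding with 200 uM picrotoxin. Reported as IC50, mean ± SEM.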

[3] = molecular target: T1, GABA-A receptor; alpha-1/beta-3/gamma-2; assay: GABA-mimetic action on Oocytes expressing human alpha-1-beta-3-gamma-2L GABA-A receptor subunits at >=100 uM

Row | TBPS IC50 [2] [µM] | Structure (SMILES) | HD50 (Mus musculus) [µmol/kg] | EC50 [1] [µM] | EC50 [3] [µM]
1 | 23.8 | COc1cccc(OC)c1OC(=O)[C@H](C)N1CCc2ccccc2C1 | 82.6 | > 100 | –
2 | > 100 | COc1cccc(OC)c1C(=O)NCCN1CCc2ccccc2C1 | 45.7 | – | –
3 | 7.4 | CC[C@H](C(=O)Oc1c(OC)cccc1OC)N(CCOC)CCOC | – | – | –
4 | 4.8 | COc1cccc(OC)c1OC(=O)C(C)N1CCc2ccccc2C1 (stereo not drawn) | 33.2 | 5.5 | –
5 | 24.3 | CCC(C(=O)Oc1c(OC)cccc1OC)N(CCOC)CCOC (stereo not drawn) | – | – | –
6 | > 10 | COc1cc(C)cc(OC)c1OC(=O)C(C)(C)N1CCOCC1 | 53.8 | – | –
7 | > 10 | COc1cccc(OC)c1NC(=O)[C@@H](C)N1CCc2ccccc2C1 | 44.1 | – | –

The remaining lines, values behind:

Row | Structure (SMILES) | TBPS IC50 [2] [µM] | HD50 (Mus musculus) [µmol/kg] | EC50 [1] [µM] | EC50 [3] [µM]
8 | CC(C)c1cccc(C(C)C)c1OC(=O)CN1CCOCC1 | – | 98.1 | – | –
9 | CC[C@H](C(=O)Oc1c(OC)cc(C)cc1OC)N(CCOC)CCOC [ORG-24447] | 16 | 18 | 10 | –
10 | COc1cccc(OC)c1OC(=O)[C@@H](C)N1CCOCC1.Cl | > 100 | 85.9 | 198 | –
11 | COCCN(CCOC)C(C(=O)Oc1c(OC)cccc1OC)C(C)C (stereo not drawn) | > 10 | 26.9 | – | –
12 | COc1cccc(OC)c1OC(=O)C(c1ccccc1)N1CCOCC1 (stereo not drawn) | 66 | 39.6 | – | –
13 | CCCCC(C(=O)Oc1c(OC)cccc1OC)N(CCOC)CCOC (stereo not drawn) | 1.6 | 11 | – | –
14 | CCCC(C(=O)Oc1c(OC)cccc1OC)N(CCOC)CCOC (stereo not drawn) | 7.7 | 12.4 | – | –
15 | CCC[C@H](C(=O)Oc1c(OC)cccc1OC)N(CCOC)CCOC | 3.2 | 7.3 | – | –
16 | CCC(C(=O)Oc1c(OC)cc(C)cc1OC)N(CCOC)CCOC (stereo not drawn) | 29.3 | 21.7 | – | –
17 | CCC(C(=O)Oc1c(OC)cccc1OC)N1CCOCC1 (stereo not drawn) | > 10 | 38 | – | –
18 | COc1cccc(OC)c1OC(=O)[C@@H](C)N1CCc2ccccc2C1 | 3.3 | 20.7 | 4.1 | –
19 | CC(C)c1cccc(C(C)C)c1O [PROPOFOL] | – | – | 4.1 | 50
20 | COc1cccc(OC)c1C(=O)OCCN1CCc2ccccc2C1 | > 30 | 19 | – | –
21 | CCC(C(=O)Oc1c(OC)cc(C)cc1OC)N1CCOCC1 (stereo not drawn) | – | 68.1 | – | –

Reference: ChEMBL document CHEMBL1134654, “Alpha-amino acid phenolic ester derivatives: novel water-soluble general anesthetic agents which allosterically modulate GABA(A) receptors” (J Med Chem, 2001)
